Test results published in ChEMBL document CHEMBL3425426, “Discovery of DS-1558: A Potent and Orally Bioavailable GPR40 Agonist” (ACS Med Chem Lett, 2015).
Values belong to the molecule of their own block, whether it stands above or below them. Activity calls are given as the source filed them. No cut-off for these calls is given here.

Tests used:
Homo sapiens [1] = species: Homo sapiens; assay: Selectivity for human GPR40 over central imidazoline I2 receptor (unknown origin)
Homo sapiens [2] = species: Homo sapiens; assay: Selectivity for human GPR40 over 5HT3 receptor (unknown origin)
Homo sapiens [3] = species: Homo sapiens; assay: Selectivity for human GPR40 over central GABAA receptor flunitrazepam binding site (unknown origin)
Homo sapiens [4] = species: Homo sapiens; assay: Selectivity for human GPR40 over 5HT1A receptor (unknown origin)
Homo sapiens [5] = species: Homo sapiens; assay: Selectivity for human GPR40 over NET (unknown origin)
Homo sapiens [6] = species: Homo sapiens; assay: Selectivity for human GPR40 over rolipram binding receptor (unknown origin)
Homo sapiens [7] = species: Homo sapiens; assay: Selectivity for human GPR40 over central GABAA receptor muscimol binding site (unknown origin)
Homo sapiens [8] = species: Homo sapiens; assay: Selectivity for human GPR40 over muscarinic M1 receptor (unknown origin)
Homo sapiens [9] = species: Homo sapiens; assay: Selectivity for human GPR40 over dopamine D4.2 receptor (unknown origin)
Homo sapiens [10] = species: Homo sapiens; assay: Selectivity for human GPR40 over adenosine A2A receptor (unknown origin)
Homo sapiens [11] = species: Homo sapiens; assay: Selectivity for human GPR40 over phorbol ester receptor (unknown origin)
Homo sapiens [12] = species: Homo sapiens; assay: Selectivity for human GPR40 over calcium channel L-type dihydropyridine binding site (unknown origin)
Homo sapiens [13] = species: Homo sapiens; assay: Selectivity for human GPR40 over EP4 receptor (unknown origin)
Homo sapiens [14] = species: Homo sapiens; assay: Selectivity for human GPR40 over CysLT1 receptor (unknown origin)
Homo sapiens [15] = species: Homo sapiens; assay: Selectivity for human GPR40 over thyroid receptor receptor (unknown origin)
Homo sapiens [16] = species: Homo sapiens; assay: Selectivity for human GPR40 over P2X receptor (unknown origin)
Homo sapiens [17] = species: Homo sapiens; assay: Selectivity for human GPR40 over GABA transporter (unknown origin)
Homo sapiens [18] = species: Homo sapiens; assay: Selectivity for human GPR40 over muscarinic M2 receptor (unknown origin)
Homo sapiens [19] = species: Homo sapiens; assay: Selectivity for human GPR40 over kainate receptor (unknown origin)
Homo sapiens [20] = species: Homo sapiens; assay: Selectivity for human GPR40 over human ERG channel
Homo sapiens [21] = species: Homo sapiens; assay: Selectivity for human GPR40 over delta opioid receptor (unknown origin)
Homo sapiens [22] = species: Homo sapiens; assay: Selectivity for human GPR40 over histamine H3 receptor (unknown origin)
Homo sapiens [23] = species: Homo sapiens; assay: Selectivity for human GPR40 over MT1 receptor (unknown origin)
Homo sapiens [24] = species: Homo sapiens; assay: Selectivity for human GPR40 over adrenergic beta2 receptor (unknown origin)
Homo sapiens [25] = species: Homo sapiens; assay: Selectivity for human GPR40 over neuropeptide YY1 receptor (unknown origin)
Rattus norvegicus [26] = assay: Reduction in glucose excursion in ZDF rat at 0.03 mg/kg, po dosed 30 mins before glucose challenge by OGTT method; type: functional, organism-based; parameters: dose 0.03 mg/kg
Procedure, shortened: (§1)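 Male Zucker diabetic fatty rats, 9 weeks old, n = 6 per group. Oral dose given 30 min before an oral glucose challenge of 2 g/kg. Plasma glucose and plasma insulin were followed over time after the challenge. Values are reported as mean ± standard error.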

Homo sapiens [27] = species: Homo sapiens; assay: Selectivity for human GPR40 over ERalpha (unknown origin)
Homo sapiens [28] = species: Homo sapiens; assay: Selectivity for human GPR40 over PAF receptor (unknown origin)
Homo sapiens [29] = species: Homo sapiens; assay: Selectivity for human GPR40 over adrenergic alpha2A receptor (unknown origin)
Homo sapiens [30] = species: Homo sapiens; assay: Selectivity for human GPR40 over endothelin ETA receptor (unknown origin)
Homo sapiens [31] = species: Homo sapiens; assay: Selectivity for human GPR40 over sigma-2 receptor (unknown origin)
Homo sapiens [32] = species: Homo sapiens; assay: Selectivity for human GPR40 over GCR (unknown origin)
[33] = molecular target: T1, Peroxisome proliferator-activated receptor gamma (Homo sapiens) (UniProt P37231); assay: Agonist activity at PPARgamma (unknown origin) up to 100 uM
T1 sequence (whole entry): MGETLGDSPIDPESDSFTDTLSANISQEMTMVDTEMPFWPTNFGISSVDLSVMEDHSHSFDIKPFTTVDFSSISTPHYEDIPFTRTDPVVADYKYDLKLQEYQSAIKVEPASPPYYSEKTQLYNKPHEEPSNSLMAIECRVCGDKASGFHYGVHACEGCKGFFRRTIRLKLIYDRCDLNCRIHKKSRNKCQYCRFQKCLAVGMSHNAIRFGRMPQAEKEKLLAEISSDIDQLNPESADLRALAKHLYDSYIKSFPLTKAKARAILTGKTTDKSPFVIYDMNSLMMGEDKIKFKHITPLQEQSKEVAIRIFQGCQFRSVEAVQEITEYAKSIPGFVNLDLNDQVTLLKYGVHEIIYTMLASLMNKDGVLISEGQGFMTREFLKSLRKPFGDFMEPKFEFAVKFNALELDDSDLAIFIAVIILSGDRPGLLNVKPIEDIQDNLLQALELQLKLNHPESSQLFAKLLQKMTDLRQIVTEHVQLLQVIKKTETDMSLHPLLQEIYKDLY

Homo sapiens [34] = species: Homo sapiens; assay: Selectivity for human GPR40 over dopamine D1 receptor (unknown origin)
Homo sapiens [35] = species: Homo sapiens; assay: Selectivity for human GPR40 over NK1 receptor (unknown origin)
Homo sapiens [36] = species: Homo sapiens; assay: Selectivity for human GPR40 over adrenergic beta1 receptor (unknown origin)
Homo sapiens [37] = species: Homo sapiens; assay: Selectivity for human GPR40 over dopamine D3 receptor (unknown origin)
Mus musculus [38] = species: Mus musculus; assay: Induction of glucose-stimulated insulin secretion in GPR40 knock out mouse pancreatic islets; type: functional
Homo sapiens [39] = species: Homo sapiens; assay: Selectivity for human GPR40 over adrenergic alpha1A receptor (unknown origin)
Homo sapiens [40] = species: Homo sapiens; assay: Selectivity for human GPR40 over adenosine A1 receptor (unknown origin)
Homo sapiens [41] = species: Homo sapiens; assay: Selectivity for human GPR40 over adrenergic alpha1D receptor (unknown origin)
Homo sapiens [42] = species: Homo sapiens; assay: Selectivity for human GPR40 over muscarinic M3 receptor (unknown origin)
Homo sapiens [43] = species: Homo sapiens; assay: Selectivity for human GPR40 over GPR103 (unknown origin)
Homo sapiens [44] = species: Homo sapiens; assay: Selectivity for human GPR40 over nAchR alpha1 bungarotoxin binding site (unknown origin)
Homo sapiens [45] = species: Homo sapiens; assay: Selectivity for human GPR40 over calcium channel L-type benzothiazepine binding site (unknown origin)
Homo sapiens [46] = species: Homo sapiens; assay: Selectivity for human GPR40 over sigma-1 receptor (unknown origin)
Homo sapiens [47] = species: Homo sapiens; assay: Selectivity for human GPR40 over NMDA receptor glycine binding site (unknown origin)
[48] = molecular target: Free fatty acid receptor 1 (Homo sapiens, UniProt O14842); assay: Agonist activity at human GPR40 expressed in CHO cells assessed as calcium flux by FLIPR assay; type: functional, cell-based
Homo sapiens [49] = species: Homo sapiens; assay: Selectivity for human GPR40 over adenosine A3 receptor (unknown origin)
Homo sapiens [50] = species: Homo sapiens; assay: Selectivity for human GPR40 over neuropeptide YY2 receptor (unknown origin)
Rattus norvegicus [51] = assay: Increase in plasma insulin level in ZDF rat at 0.1 mg/kg, po dosed 30 mins before glucose challenge by OGTT method; type: functional, organism-based; parameters: dose 0.1 mg/kg; procedure, shortened: as §1
Homo sapiens [52] = species: Homo sapiens; assay: Selectivity for human GPR40 over bradykinin B1 receptor (unknown origin)
Homo sapiens [53] = species: Homo sapiens; assay: Selectivity for human GPR40 over nAchR (unknown origin)
Homo sapiens [54] = species: Homo sapiens; assay: Selectivity for human GPR40 over mu opioid receptor (unknown origin)
Homo sapiens [55] = species: Homo sapiens; assay: Selectivity for human GPR40 over adrenergic alpha1B receptor (unknown origin)
Homo sapiens [56] = species: Homo sapiens; assay: Selectivity for human GPR40 over P2Y receptor (unknown origin)
Homo sapiens [57] = species: Homo sapiens; assay: Selectivity for human GPR40 over dopamine D2S receptor (unknown origin)
Homo sapiens [58] = species: Homo sapiens; assay: Selectivity for human GPR40 over central GABAB1A receptor (unknown origin)
Homo sapiens [59] = species: Homo sapiens; assay: Selectivity for human GPR40 over bradykinin B2 receptor (unknown origin)
Homo sapiens [60] = species: Homo sapiens; assay: Selectivity for human GPR40 over NMDA receptor phencyclidine binding site (unknown origin)
Homo sapiens [61] = species: Homo sapiens; assay: Selectivity for human GPR40 over DAT (unknown origin)
Rattus norvegicus [62] = assay: Reduction in glucose excursion in ZDF rat at 0.1 mg/kg, po dosed 30 mins before glucose challenge by OGTT method; type: functional, organism-based; parameters: dose 0.1 mg/kg; procedure, shortened: as §1
Homo sapiens [63] = species: Homo sapiens; assay: Selectivity for human GPR40 over IL1 receptor (unknown origin)
Homo sapiens [64] = species: Homo sapiens; assay: Selectivity for human GPR40 over androgen receptor (unknown origin)
Homo sapiens [65] = species: Homo sapiens; assay: Selectivity for human GPR40 over histamine H1 receptor (unknown origin)
Homo sapiens [66] = species: Homo sapiens; assay: Selectivity for human GPR40 over EGF receptor (unknown origin)
Homo sapiens [67] = species: Homo sapiens; assay: Selectivity for human GPR40 over kappa opioid receptor (unknown origin)
Homo sapiens [68] = species: Homo sapiens; assay: Selectivity for human GPR40 over sodium channel site 2 (unknown origin)
Homo sapiens [69] = species: Homo sapiens; assay: Selectivity for human GPR40 over KATP channel (unknown origin)
Homo sapiens [70] = species: Homo sapiens; assay: Selectivity for human GPR40 over SERT (unknown origin)
Mus musculus [71] = species: Mus musculus; assay: Induction of glucose-stimulated insulin secretion in wild type mouse pancreatic islets; type: functional
Homo sapiens [72] = species: Homo sapiens; assay: Selectivity for human GPR40 over histamine H2 receptor (unknown origin)
Homo sapiens [73] = species: Homo sapiens; assay: Selectivity for human GPR40 over endothelin ETB receptor (unknown origin)
Liver microsome = assay: Drug metabolism in human liver microsomes assessed as 2-methylbenzaldehyde formation at 500 uM incubated for 1 hr in presence of GSH and NADPH and by LC-MS/MS based GSH trapping assay; type: ADME

Free fatty acid receptor 1, sequence (O14842 whole entry): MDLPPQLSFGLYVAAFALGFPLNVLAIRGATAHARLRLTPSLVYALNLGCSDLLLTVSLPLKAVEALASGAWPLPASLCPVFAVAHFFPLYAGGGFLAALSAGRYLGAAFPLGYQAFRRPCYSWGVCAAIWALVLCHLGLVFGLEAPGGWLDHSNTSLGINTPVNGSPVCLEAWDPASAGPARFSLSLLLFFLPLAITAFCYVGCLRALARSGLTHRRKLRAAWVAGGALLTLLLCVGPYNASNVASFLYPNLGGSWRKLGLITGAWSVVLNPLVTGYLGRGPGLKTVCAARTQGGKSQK

SMILES: CCO[C@@H](CC(=O)O)c1ccc(O[C@@H]2CCc3c2cccc3C(F)(F)F)cc1
Selectivity ratio (Homo sapiens [1]): > 100
Selectivity ratio (Homo sapiens [2]): > 100
Selectivity ratio (Homo sapiens [3]): > 100
Selectivity ratio (Homo sapiens [4]): > 100
Selectivity ratio (Homo sapiens [5]): > 100
Selectivity ratio (Homo sapiens [6]): > 100
Selectivity ratio (Homo sapiens [7]): > 100
Selectivity ratio (Homo sapiens [8]): > 100
Selectivity ratio (Homo sapiens [9]): > 100
Selectivity ratio (Homo sapiens [10]): > 100
Selectivity ratio (Homo sapiens [11]): > 100
Selectivity ratio (Homo sapiens [12]): > 100
Selectivity ratio (Homo sapiens [13]): > 100
Selectivity ratio (Homo sapiens [14]): > 100
Selectivity ratio (Homo sapiens [15]): > 100
Selectivity ratio (Homo sapiens [16]): > 100
Selectivity ratio (Homo sapiens [17]): > 100
Selectivity ratio (Homo sapiens [18]): > 100
Selectivity ratio (Homo sapiens [19]): > 100
Selectivity ratio (Homo sapiens [20]): > 100
Selectivity ratio (Homo sapiens [21]): > 100
Selectivity ratio (Homo sapiens [22]): > 100
Selectivity ratio (Homo sapiens [23]): > 100
Selectivity ratio (Homo sapiens [24]): > 100
Selectivity ratio (Homo sapiens [25]): > 100
Activity (Rattus norvegicus [26]): Active
Selectivity ratio (Homo sapiens [27]): > 100
Selectivity ratio (Homo sapiens [28]): > 100
Selectivity ratio (Homo sapiens [29]): > 100
Selectivity ratio (Homo sapiens [30]): > 100
Selectivity ratio (Homo sapiens [31]): > 100
Selectivity ratio (Homo sapiens [32]): > 100
Activity [33]: inactive
Selectivity ratio (Homo sapiens [34]): > 100
Selectivity ratio (Homo sapiens [35]): > 100
Selectivity ratio (Homo sapiens [36]): > 100
Selectivity ratio (Homo sapiens [37]): > 100
Activity (Mus musculus [38]): inactive
Selectivity ratio (Homo sapiens [39]): > 100
Selectivity ratio (Homo sapiens [40]): > 100
Selectivity ratio (Homo sapiens [41]): > 100
Selectivity ratio (Homo sapiens [42]): > 100
Selectivity ratio (Homo sapiens [43]): > 100
Selectivity ratio (Homo sapiens [44]): > 100
Selectivity ratio (Homo sapiens [45]): > 100
Selectivity ratio (Homo sapiens [46]): > 100
Selectivity ratio (Homo sapiens [47]): > 100
EC50 [48]: 3.7 nM
Selectivity ratio (Homo sapiens [49]): > 100
Selectivity ratio (Homo sapiens [50]): > 100
Activity (Rattus norvegicus [51]): Active
Selectivity ratio (Homo sapiens [52]): > 100
Selectivity ratio (Homo sapiens [53]): > 100
Selectivity ratio (Homo sapiens [54]): > 100
Selectivity ratio (Homo sapiens [55]): > 100
Selectivity ratio (Homo sapiens [56]): > 100
Selectivity ratio (Homo sapiens [57]): > 100
Selectivity ratio (Homo sapiens [58]): > 100
Selectivity ratio (Homo sapiens [59]): > 100
Selectivity ratio (Homo sapiens [60]): > 100
Selectivity ratio (Homo sapiens [61]): > 100
Activity (Rattus norvegicus [62]): Active
Selectivity ratio (Homo sapiens [63]): > 100
Selectivity ratio (Homo sapiens [64]): > 100
Selectivity ratio (Homo sapiens [65]): > 100
Selectivity ratio (Homo sapiens [66]): > 100
Selectivity ratio (Homo sapiens [67]): > 100
Selectivity ratio (Homo sapiens [68]): > 100
Selectivity ratio (Homo sapiens [69]): > 100
Selectivity ratio (Homo sapiens [70]): > 100
Activity (Mus musculus [71]): Active
Selectivity ratio (Homo sapiens [72]): > 100
Selectivity ratio (Homo sapiens [73]): > 100

Drug metabolism (Liver microsome): metabolite_detected
SMILES: CCOC(CC(=O)O)c1ccc(OCc2ccccc2C)cc1 (racemic)

SMILES: CCO[C@H](CC(=O)O)c1ccc(O[C@@H]2CCc3c2cccc3C(F)(F)F)cc1
EC50 [48]: 330 nM

EC50 [48]: 6.2 nM
SMILES: CCOC(CC(=O)O)c1ccc(OCc2ccc(Cl)c(Cl)c2)cc1 (racemic)
